Measurements reported in ChEMBL document CHEMBL1938274, “Discovery of potent and specific CXCR3 antagonists” (Bioorg Med Chem Lett, 2012).

How the values were obtained:
[1] = Clearance in cynomolgus monkey at 0.5 mg/kg, iv; type: ADME, organism-based, Macaca fascicularis; parameters: dose 0.5 mg/kg, route intravenous; details: in vivo
Method in brief: (§1)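 Single intravenous dose in 10% N,N-dimethylacetamide, 10% ethanol, 30% propylene glycol, 50% water: 1 mg/kg mouse; 0.5 mg/kg rat, beagle dog, cynomolgus monkey. Plasma clearance also given as percent of hepatic blood flow.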

[2] = Mean residence time in mouse at 1 mg/kg, iv; type: ADME, organism-based; parameters: dose 1 mg/kg, route intravenous; details: in vivo; method in brief: as §1
[3] = Mean residence time in rat at 0.5 mg/kg, iv; type: ADME, organism-based; parameters: dose 0.5 mg/kg, route intravenous; details: in vivo; method in brief: as §1
[4] = Mean residence time in Beagle dog at 0.5 mg/kg, iv; type: ADME, organism-based, Canis lupus familiaris; parameters: dose 0.5 mg/kg, route intravenous; details: in vivo; method in brief: as §1
[5] = Mean residence time in cynomolgus monkey at 0.5 mg/kg, iv; type: ADME, organism-based, Macaca fascicularis; parameters: dose 0.5 mg/kg, route intravenous; details: in vivo; method in brief: as §1
[6] = Apparent oral bioavailability in mouse at 5 mg/kg; type: ADME, organism-based; details: in vivo, read-out: Fapp
[7] = Apparent oral bioavailability in rat at 2 mg/kg; type: ADME, organism-based; details: in vivo, read-out: Fapp
[8] = Apparent oral bioavailability in Beagle dog at 2 mg/kg; type: ADME, organism-based, Canis lupus familiaris; details: in vivo, read-out: Fapp
[9] = Apparent oral bioavailability in cynomolgus monkey at 2 mg/kg; type: ADME, organism-based, Macaca fascicularis; details: in vivo, read-out: Fapp
[10] = Volume of distribution at steady state in mouse at 1 mg/kg, iv; type: ADME, organism-based; parameters: dose 1 mg/kg, route intravenous; details: in vivo, read-out: Vdss; method in brief: as §1
[11] = Volume of distribution at steady state in rat at 0.5 mg/kg, iv; type: ADME, organism-based; parameters: dose 0.5 mg/kg, route intravenous; details: in vivo, read-out: Vdss; method in brief: as §1
[12] = Volume of distribution at steady state in Beagle dog at 0.5 mg/kg, iv; type: ADME, organism-based, Canis lupus familiaris; parameters: dose 0.5 mg/kg, route intravenous; details: in vivo, read-out: Vdss; method in brief: as §1
[13] = Volume of distribution at steady state in cynomolgus monkey at 0.5 mg/kg, iv; type: ADME, organism-based, Macaca fascicularis; parameters: dose 0.5 mg/kg, route intravenous; details: in vivo, read-out: Vdss; method in brief: as §1
[14] = target: Cytochrome P450 2D6 (Homo sapiens, UniProt P10635); experiment: Inhibition of CYP2D6; type: ADME
[15] = tested on: PBL; experiment: Toxicity in human PBL assessed as chromosomal aberrations at 7.81 to 1000 ug/mL in the presence of S9; type: cell-based
Method in brief: (§2)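 Cultured human peripheral blood lymphocytes exposed at 7.81–1000 μg/mL, with and without S9 metabolic activation; chromosomal aberrations scored.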

[16] = tested on: Mus musculus; experiment: Hepatic blood flow in mouse at 1 mg/kg, iv; type: ADME, organism-based, Liver; parameters: dose 1 mg/kg, route intravenous; details: in vivo; method in brief: as §1
[17] = tested on: Rattus norvegicus; experiment: Hepatic blood flow in rat at 0.5 mg/kg, iv; type: ADME, organism-based, Liver; parameters: dose 0.5 mg/kg, route intravenous; details: in vivo; method in brief: as §1
[18] = tested on: Canis familiaris; experiment: Hepatic blood flow in Beagle dog at 0.5 mg/kg, iv; type: ADME, organism-based, Canis lupus familiaris, Liver; parameters: dose 0.5 mg/kg, route intravenous; details: in vivo; method in brief: as §1
[19] = tested on: Cynomolgus monkey; experiment: Hepatic blood flow in cynomolgus monkey at 0.5 mg/kg, iv; type: ADME, organism-based, Macaca fascicularis, Liver; parameters: dose 0.5 mg/kg, route intravenous; details: in vivo; method in brief: as §1
[20] = Fraction unbound in mouse plasma; type: ADME, cell-free
[21] = Fraction unbound in rat plasma; type: ADME, cell-free
[22] = Fraction unbound in Beagle dog plasma; type: ADME, cell-free, Canis lupus familiaris
[23] = Fraction unbound in cynomolgus monkey plasma; type: ADME, cell-free, Macaca fascicularis
[24] = Half life in mouse at 1 mg/kg, iv; type: ADME, organism-based; parameters: dose 1 mg/kg, route intravenous; details: in vivo; method in brief: as §1
[25] = Half life in rat at 0.5 mg/kg, iv; type: ADME, organism-based; parameters: dose 0.5 mg/kg, route intravenous; details: in vivo; method in brief: as §1
[26] = Half life in Beagle dog at 0.5 mg/kg, iv; type: ADME, organism-based, Canis lupus familiaris; parameters: dose 0.5 mg/kg, route intravenous; details: in vivo; method in brief: as §1
[27] = Half life in cynomolgus monkey at 0.5 mg/kg, iv; type: ADME, organism-based, Macaca fascicularis; parameters: dose 0.5 mg/kg, route intravenous; details: in vivo; method in brief: as §1
[28] = target: T1, C-X-C chemokine receptor type 3 (Homo sapiens, UniProt P49682); experiment: Receptor occupancy of CXCR3 in human whole blood assessed as inhibition of ITAC binding by fluorescence quenching based FACS analysis
T1 sequence (P49682 whole entry): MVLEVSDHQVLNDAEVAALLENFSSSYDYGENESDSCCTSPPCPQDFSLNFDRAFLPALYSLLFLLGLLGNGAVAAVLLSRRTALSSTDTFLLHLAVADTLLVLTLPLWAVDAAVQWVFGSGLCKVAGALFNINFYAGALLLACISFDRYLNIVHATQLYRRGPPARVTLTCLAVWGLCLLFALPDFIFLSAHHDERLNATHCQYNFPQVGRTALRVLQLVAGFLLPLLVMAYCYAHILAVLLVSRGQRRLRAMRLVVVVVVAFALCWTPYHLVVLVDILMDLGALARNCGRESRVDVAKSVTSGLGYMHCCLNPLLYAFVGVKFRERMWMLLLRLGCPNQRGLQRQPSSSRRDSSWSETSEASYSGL

[29] = target: T2, C-X-C chemokine receptor type 3 (Mus musculus, UniProt O88410); experiment: Receptor occupancy of CXCR3 in mouse whole blood assessed as inhibition of ITAC binding by fluorescence quenching based FACS analysis
T2 sequence (O88410 whole entry): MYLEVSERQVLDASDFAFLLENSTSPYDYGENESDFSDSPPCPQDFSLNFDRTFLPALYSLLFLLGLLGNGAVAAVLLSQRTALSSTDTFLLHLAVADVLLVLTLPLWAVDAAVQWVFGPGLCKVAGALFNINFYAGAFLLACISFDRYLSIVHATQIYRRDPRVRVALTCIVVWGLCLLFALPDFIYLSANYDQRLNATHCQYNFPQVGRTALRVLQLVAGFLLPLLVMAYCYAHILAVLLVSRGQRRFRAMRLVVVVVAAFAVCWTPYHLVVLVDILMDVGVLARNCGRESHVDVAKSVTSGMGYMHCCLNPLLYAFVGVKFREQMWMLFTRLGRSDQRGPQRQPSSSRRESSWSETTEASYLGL

[30] = tested on: Mus musculus; experiment: Inhibition of bleomycin-induced leukocyte migration into lungs in C57BL/6 mouse lung injury model by measuring cell count in bronchoalveolar lavage fluid at 1 mg/kg, sc administered for 6 days; type: functional; details: route subcutaneous
Method in brief: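 C57BL/6 mice given one intra-tracheal instillation of bleomycin, 1 mg/kg; compound delivered subcutaneously by osmotic mini-pump from challenge day for 6 days; cells counted in bronchoalveolar lavage on day six.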

[31] = tested on: Blood; experiment: Drug level in C57BL/6 mouse blood at 10 mg/kg, sc after 1 hr; type: ADME, organism-based; parameters: dose 10 mg/kg, route subcutaneous; details: in vivo
Method in brief: (§3)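 C57BL/6 mice given bleomycin intra-tracheally and dosed subcutaneously by osmotic mini-pump for 6 days; plasma collected to measure drug level, reported 1 h post dose.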

[32] = tested on: Blood; experiment: Drug level in C57BL/6 mouse blood at 1 mg/kg, sc after 1 hr; type: ADME, organism-based; parameters: dose 1 mg/kg, route subcutaneous; details: in vivo; method in brief: as §3
[33] = tested on: Blood; experiment: Drug level in C57BL/6 mouse blood at 3 mg/kg, sc after 1 hr; type: ADME, organism-based; parameters: dose 3 mg/kg, route subcutaneous; details: in vivo; method in brief: as §3
[34] = target: Cytochrome P450 3A4 (Homo sapiens, UniProt P08684); experiment: Inhibition of CYP3A4; type: ADME
[35] = target: T1, C-X-C chemokine receptor type 3; experiment: Displacement of [125I]-IP-10 from CXCR3
[36] = target: T1, C-X-C chemokine receptor type 3; experiment: Displacement of [125I]-IP-10 from CXCR3 in presence of 100% human serum
[37] = tested on: PBL; experiment: Toxicity in human PBL assessed as chromosomal aberrations at 7.81 to 1000 ug/mL; type: cell-based; method in brief: as §2
[38] = Clearance in mouse at 1 mg/kg, iv; type: ADME, organism-based; parameters: dose 1 mg/kg, route intravenous; details: in vivo; method in brief: as §1
[39] = tested on: Rattus norvegicus; experiment: (§4) Clearance in rat at 0.5 mg/kg, iv; type: ADME, organism-based; parameters: dose 0.5 mg/kg, route intravenous; details: in vivo; method in brief: as §1
[40] = Clearance in Beagle dog at 0.5 mg/kg, iv; type: ADME, organism-based, Canis lupus familiaris; parameters: dose 0.5 mg/kg, route intravenous; details: in vivo; method in brief: as §1
[41] = as §4; type: ADME, organism-based; parameters: dose 0.5 mg/kg, route intravenous; details: in vivo; method in brief: as §1

Sequence of Cytochrome P450 3A4 (P08684 whole entry): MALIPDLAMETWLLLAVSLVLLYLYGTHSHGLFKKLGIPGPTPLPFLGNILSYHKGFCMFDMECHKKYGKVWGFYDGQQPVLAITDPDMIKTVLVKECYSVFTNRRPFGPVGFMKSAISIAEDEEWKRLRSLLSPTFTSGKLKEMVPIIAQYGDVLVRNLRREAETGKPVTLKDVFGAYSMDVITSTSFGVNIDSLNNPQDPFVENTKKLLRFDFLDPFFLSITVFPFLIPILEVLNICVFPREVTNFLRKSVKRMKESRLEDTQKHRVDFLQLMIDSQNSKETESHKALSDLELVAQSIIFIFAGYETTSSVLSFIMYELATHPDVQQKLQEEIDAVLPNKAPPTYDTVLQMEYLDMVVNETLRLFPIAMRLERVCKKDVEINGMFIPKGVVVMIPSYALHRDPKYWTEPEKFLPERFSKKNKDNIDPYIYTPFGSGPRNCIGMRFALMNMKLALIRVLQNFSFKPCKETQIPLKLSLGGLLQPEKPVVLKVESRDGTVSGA
Sequence of Cytochrome P450 2D6 (P10635 whole entry): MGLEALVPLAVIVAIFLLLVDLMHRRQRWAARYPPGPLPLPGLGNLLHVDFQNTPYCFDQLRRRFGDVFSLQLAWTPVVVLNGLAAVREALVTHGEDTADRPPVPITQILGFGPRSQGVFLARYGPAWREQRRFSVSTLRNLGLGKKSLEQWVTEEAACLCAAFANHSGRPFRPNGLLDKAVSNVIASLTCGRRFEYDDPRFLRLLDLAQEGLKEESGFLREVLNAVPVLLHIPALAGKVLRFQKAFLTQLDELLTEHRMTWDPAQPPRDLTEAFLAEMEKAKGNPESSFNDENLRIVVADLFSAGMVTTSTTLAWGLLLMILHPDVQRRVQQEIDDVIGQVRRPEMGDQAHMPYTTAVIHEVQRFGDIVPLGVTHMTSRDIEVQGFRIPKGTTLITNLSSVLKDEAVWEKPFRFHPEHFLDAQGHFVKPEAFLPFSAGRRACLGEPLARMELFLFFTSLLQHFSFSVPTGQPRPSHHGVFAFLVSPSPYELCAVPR

SMILES | clearance [1] [mL/min/kg] | MRT [2] [h] | MRT [3] [h] | MRT [4] [h] | MRT [5] [h] | bioavailability [6] [%] | bioavailability [7] [%] | bioavailability [8] [%] | bioavailability [9] [%] | Vd [10] [L/kg] | Vd [11] [L/kg] | Vd [12] [L/kg] | Vd [13] [L/kg] | Activity [15] | IC50 [29] [nM] | Drug uptake [31] [mg/kg] | Drug uptake [32] [µM] | Activity [37] | clearance [38] [mL/min/kg] | clearance [40] [mL/min/kg] | further results
C[C@H](c1nc2ncccc2c(=O)n1-c1ccc(Cl)cc1)N(CC1CCS(=O)(=O)CC1)C(=O)Cc1ccc(F)c(C(F)(F)F)c1 | 2 | 3.9 | 3.5 | 1.1 | 8.7 | 45 | 69 | > 100 | 44 | 0.48 | 1.9 | 1.4 | 1.2 | Non-toxic | 200 | 5.6 | 1.3 | Non-toxic | 2.17 | 25 | IC50 [14]: > 10000 nM; QH [16]: 3%; QH [17]: 3%; QH [18]: 82%; QH [19]: 3%; fraction unbound [20]: 0.007; fraction unbound [21]: 0.061; fraction unbound [22]: 0.015; fraction unbound [23]: 0.037; half-life [24]: 4 h; half-life [25]: 4 h; half-life [26]: 1 h; half-life [27]: 9 h; IC50 [28]: 9.8 nM; EC [30]: 1 mg/kg; Drug uptake [33]: 3.4 mg/kg; IC50 [34]: > 10000 nM; IC50 [35]: 6 nM; IC50 [36]: 12 nM; CL [39]: 8.17 mL/min/kg
CCS(=O)(=O)CCN(C(=O)Cc1ccc(F)c(C(F)(F)F)c1)[C@H](C)c1nc2ncccc2c(=O)n1-c1ccc(C#N)cc1 | 12.3 | 0.7 | – | 1.2 | 1.7 | 17 | – | 69 | 13 | – | – | – | – | Toxic | – | – | – | Toxic | 5.83 | 16.7 | –
CCOc1ccc(-n2c([C@@H](C)N(Cc3cccnc3)C(=O)Cc3ccc(OC(F)(F)F)cc3)nc3ncccc3c2=O)cc1 | – | – | – | – | – | – | – | – | – | – | – | – | – | – | 1900 | 2.3 | 0.16 | – | – | – | –
C[C@H](c1nc2ncccc2c(=O)n1-c1ccc(F)cc1)N(CC1CCS(=O)(=O)CC1)C(=O)Cc1ccc(F)c(C(F)(F)F)c1 | 5.67 | 2.1 | 2.4 | 1.5 | 6.4 | 59 | > 100 | > 100 | 51 | 0.73 | 5 | 1.3 | 2.2 | Non-toxic | – | – | – | Non-toxic | 5.67 | 14.8 | IC50 [35]: 7 nM; IC50 [36]: 17 nM; clearance [41]: 35 mL/min/kg
